# Sampled rows, rich in hits. Any-hit rate of the full collection: about 4.2%.
# Ins promoter up: MIN6 insulin promoter up-regulation | AID 1625 | MIN6 insulin promoter-GFP reporter, high-content imaging; hits give high values | hit rate 0.3% among 190,000 | z-score at 5 µM;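 active means z-score above 3 at 5 µM with at least 500 cells counted in the well; inconclusive means wells under 500 cells, flagged as cytotoxic or low count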
# SKKanGAS inh: SKKanGAS growth inhibition. AID 1662. inhibition, % at 7.5 µM. hit rate 1.3% among 300,000. S. pyogenes SKKanGAS, kanamycin growth, BacTiter-Glo, 6 h;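 active means mean replicate score, as percent of positive control median, at least 50; inconclusive means mean below 50 but one replicate at or above 50; inactive means mean and every replicate below 50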;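 further: strain carries kanamycin resistance gene driven by streptokinase promoter and grows in 40 µg/ml kanamycin; loss of luminescence reflects streptokinase promoter inhibition or plain growth inhibition; 0% = median of DMSO wells and 100% = positive control at its reference dose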
# Autophagy HCS: alters autophagy in cells. MEF GFP-LC3 puncta imaging; test concentration mostly 10 µM. calls only at 10 µM (by protocol). hit rate 0.98% among 190,000. AID 463193;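 active means percentage of spot-positive cells more than 3 SD above its plate mean, without a fluorescence outlier flag or 80% toxicity; inconclusive means no clear call, values can overlap the other calls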;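 further: spot-positive cell cutoff set from DMSO-treated cells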
# WT yeast gro inh: growth inhibition of WT yeast, mitochondrial fusion screen; hit rate 2.1% among 190,000; mitochondrial fusion phenotypic screen, WT strain; inhibition, % at 10 µM; in the data active means inhibition above about 58%; tested in S. cerevisiae
# Rad51 HR inh: blocks human Rad51 in homologous recombination; Q06609; hRad51 DNA strand exchange, fluorescence dequenching; inhibition, % at 10 µM; hit rate 0.085% among 200,000;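 active means inhibition above 40% at the single screening dose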;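 further: 0% = DMSO control wells and 100% = blanks with heterologous ssDNA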
#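 material = hRad51 filaments on single-stranded DNA | reagent = Donor/quencher-labelled 47-bp dsDNA substrate | compound = 10 µM final, single point | schedule = strand-exchange reaction 15 min at room temperature | measured by = fluorescein emission 520 nm, excitation 485 nm | read-out basis = % inhibition versus plate control and blank means | benchmarks = plate controls and plate blanks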
# KCC2 mod: KCC2 (human) Cl- transport modulation; Q9H2X9; KCC2 cells, thallium flux FluoZin-2 fluorescence; B-score of Tl+ flux slope (higher = more flux/activation; lower = inhibition) at 10 µM; hit rate 2.2% among 190,000;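 active means thallium flux slope and its plate-corrected score both differing from the plate sample mean at a set confidence after two filtering rounds, in either direction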;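 further: slope of fluorescence scaled to starting intensity during 10 to 20 s after thallium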
# Target sequence (Q9H2X9 whole entry, looked up): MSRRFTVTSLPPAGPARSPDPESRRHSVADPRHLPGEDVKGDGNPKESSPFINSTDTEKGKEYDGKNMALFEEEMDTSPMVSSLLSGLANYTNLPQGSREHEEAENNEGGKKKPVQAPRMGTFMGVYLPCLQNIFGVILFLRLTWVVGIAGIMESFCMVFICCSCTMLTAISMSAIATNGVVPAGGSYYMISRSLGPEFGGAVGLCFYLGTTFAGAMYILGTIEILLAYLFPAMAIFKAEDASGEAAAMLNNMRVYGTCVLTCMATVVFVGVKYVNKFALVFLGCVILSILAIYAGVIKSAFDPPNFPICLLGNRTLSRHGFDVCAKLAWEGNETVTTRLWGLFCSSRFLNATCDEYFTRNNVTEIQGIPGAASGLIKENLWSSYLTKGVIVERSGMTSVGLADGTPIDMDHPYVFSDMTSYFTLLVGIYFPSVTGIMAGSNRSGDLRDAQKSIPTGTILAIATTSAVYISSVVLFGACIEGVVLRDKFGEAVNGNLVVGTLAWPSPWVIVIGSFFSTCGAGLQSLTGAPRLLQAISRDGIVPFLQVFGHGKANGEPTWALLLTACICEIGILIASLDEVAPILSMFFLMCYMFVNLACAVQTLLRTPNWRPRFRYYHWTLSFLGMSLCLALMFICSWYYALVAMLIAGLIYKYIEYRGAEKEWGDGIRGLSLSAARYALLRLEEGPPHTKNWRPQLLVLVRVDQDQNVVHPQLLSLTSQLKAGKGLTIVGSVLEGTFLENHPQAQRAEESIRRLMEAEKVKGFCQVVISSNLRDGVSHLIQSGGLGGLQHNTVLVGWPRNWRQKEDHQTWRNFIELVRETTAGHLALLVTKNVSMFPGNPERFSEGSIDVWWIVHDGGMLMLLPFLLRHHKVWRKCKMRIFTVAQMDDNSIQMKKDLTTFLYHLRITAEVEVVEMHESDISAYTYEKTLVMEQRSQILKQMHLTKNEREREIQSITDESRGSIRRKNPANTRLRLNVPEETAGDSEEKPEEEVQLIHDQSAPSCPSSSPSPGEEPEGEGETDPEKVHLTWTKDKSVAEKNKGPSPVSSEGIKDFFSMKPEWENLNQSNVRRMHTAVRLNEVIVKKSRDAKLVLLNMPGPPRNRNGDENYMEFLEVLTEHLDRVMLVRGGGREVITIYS
# KCC2 sec1: confirmation of human KCC2 transport modulators; shares compounds with KCC2 mod; hit rate 15% among 3,700; normalised thallium flux (F/F0 slope) at 10 µM; HEK293-KCC2, thallium flux, FluoZin2 fluorescence; hits give high values;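 active means thallium flux slope above the same plate's solvent-only control mean plus 3 SD; inconclusive means the two replicate wells disagree; inactive means no significant difference from solvent-only control wells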
# KCC2 bumet counter: bumetanide-insensitive thallium flux in KCC2 cells with ouabain, counter-screen; hit rate 49% among 3,700; normalized thallium flux at 10 µM; shares compounds with KCC2 mod; HEK293-KCC2 + bumetanide/ouabain, thallium flux FluoZin2; hits give high values;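 active means thallium entry rate above the same plate's blocked-transporter control wells by more than 3 SD; inconclusive means the two repeat wells disagree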;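 further: raw slope of fluorescence over initial fluorescence between 10 and 20 s after thallium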
# KCC2 sec2: confirmation of human KCC2 transport modulators | shares compounds with KCC2 mod | HEK293-KCC2, thallium flux FluoZin2 fluorescence; actives lie on both sides; F/F0 rise rate, 10–20 s post-thallium | normalized thallium flux at 10 µM | hit rate 23% among 3,700 | AID 1715;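 active means thallium flux slope more than 3 SD above or below the plate's solvent-only control mean, mostly below; inconclusive means the two repeat wells disagreed; inactive means no significant shift from solvent-only controls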;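 further: raw slope with 0.1% DMSO as baseline and bumetanide as block control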
# HEK counter1: parental HEK flux effect, counter-screen; shares compounds with KCC2 mod; HEK293 parental cells, thallium flux FluoZin2, ouabain; baseline-ratio fluorescence slope, 10–20 s after thallium; thallium flux rate (normalised fluorescence) at 10 µM; hit rate 46% among 3,700; AID 1716;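 active means thallium flux rate significantly above the same plate's solvent-only control wells, beyond their mean plus 3 SD; inconclusive means the two replicate wells gave conflicting results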
# KCC2 ouabain: confirmation of human KCC2 modulators with ouabain; shares compounds with KCC2 mod; HEK293-KCC2, thallium flux FluoZin2 fluorescence; bidirectional: low = inhibitor, high = activator; raw Tl+ flux slope (below DMSO = inhibition, above = activation) at 10 µM; hit rate 48% among 3,700; AID 1717;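 active means thallium flux slope beyond 3 SD from same-plate DMSO control mean in most replicates, usually higher, sometimes lower; inconclusive means repeat tests gave conflicting results; inactive means no significant difference from controls in most replicates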;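 further: slope of initial-normalized fluorescence between seconds 10 and 20 after thallium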
# HEK counter2: acts in parental HEK cells, second KCC2 counter-screen; shares compounds with KCC2 mod; HEK293 parental, thallium flux FluoZin-2 fluorescence slope; thallium flux slope at 10 µM; hit rate 33% among 3,700; AID 1718;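 active means thallium flux slope above the same plate's solvent-control mean plus 3 SD in both duplicate wells; inconclusive means duplicate wells that disagreed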;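 further: run without ouabain in cells lacking the KCC2 cotransporter; slope of fluorescence scaled to its starting value between 10 and 20 s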
# The depositor's hits bear a star; i = inactive; ? = inconclusive; . = no result shown; + = active, no number.
SMILES,Ins promoter up,SKKanGAS inh,Autophagy HCS,WT yeast gro inh,Rad51 HR inh,KCC2 mod,KCC2 sec1,KCC2 bumet counter,KCC2 sec2,HEK counter1,KCC2 ouabain,HEK counter2
O=CN1CCN(C(=O)CN2C(=O)c3ccccc3C2=O)CC1,-0.65,5,i,1,.,6.3*,0.0059,?,0.027,0.0081,0.018,0.01
N#Cc1c(N)nc2c(c1-c1ccc(F)cc1)c(=O)nc1sccn12,1,-1,i,-4,3,-0.92,.,.,.,.,.,.
O=C(Cc1ccc(Cl)cc1)Nc1ccccc1C(=O)N1CCCCC1,.,0,.,.,.,.,.,.,.,.,.,.
O=C(c1cc(-c2ccc(F)cc2)on1)N1CCCc2ccccc21,-1.2,-11,i,45,7,-0.67,.,.,.,.,.,.
CCC(=Nc1ccc(Cc2ccncc2)cc1)c1c(O)n(C)c(=O)n(C)c1=O,?,.,i,-3,3,-3.2*,0.0078,?,0.024*,0.0079,?,0.012
CNc1ccc(/C=C(\CCC(=O)O)c2nc3ccccc3s2)cc1[N+](=O)[O-],-0.26,26,i,-14,.,-5.5*,0.0094,0.0062,0.025*,0.0083,0.013*,0.011
COc1ccc(N/C=C/c2nc(SC)nnc2C)cc1,0.26,-5,+,9,-49,-3*,0.0068,0.0022*,0.024*,0.004*,0.012*,0.0077*
COc1ccc(Nc2nc(N3CCCC3)nc(N3CCCC3)n2)c(OC)c1,.,-12,i,43,-2,-2.4*,?,0.0066,0.034,0.0082,0.023,0.011
c1csc(-c2nn3cnnc3c3ccccc23)c1,-1.2,-3,i,-4,13,0.42,.,.,.,.,.,.
Cc1sc2ncnc(SCC(=O)NC(=O)c3cccn3C)c2c1C,-0.04,3,i,12,-8,59*,0.039*,0.13*,0.045*,0.072*,0.072*,0.029*
COc1cccc(NS(=O)(=O)c2ccc(C)c(C(=O)N3CCCCC3)c2)c1,.,-5,.,.,.,.,.,.,.,.,.,.
O=C(C(O)c1ccccc1)N1N=C(c2ccccc2)CC1(O)C(F)(F)F (centres undefined),.,1,.,.,.,.,.,.,.,.,.,.
COc1ccc(C2=NOC(c3nnc(-c4ccccc4)o3)C2)cc1 (centres undefined),.,-4,.,.,8,.,.,.,.,.,.,.
CCOc1nc(-c2ccc(C)cc2)ccc1-c1noc(-c2cccnc2)n1,.,0,i,-12,-6,2.9*,0.0083,0.0046,0.029,0.0076,0.02,0.01
CC1(C)CC(=O)C(C(=O)CCCCC(=O)C2C(=O)CC(C)(C)CC2=O)C(=O)C1,0.25,0,i,2,-5,4.4*,0.01,0.006,0.035,0.0085,0.02,0.011
COc1ccc(Nc2nc(N3CCCCC3)nc(N3CCCCC3)n2)c(OC)c1,-0.08,3,.,.,2,.,.,.,.,.,.,.
COc1ccccc1CN(Cc1nc2ccccc2c(=O)[nH]1)S(=O)(=O)c1ccc(C)cc1,-0.22,0,i,20,-7,.,0.0094,0.0059,0.03,0.0071,0.019,0.01
Cc1ccc(NC(=S)N=Nc2c(O)n(C)c3ccc(S(=O)(=O)N4CCOCC4)cc23)cc1C,-1.3,10,i,51,.,7.4*,0.011,0.013*,0.034,0.032*,?,0.018*
CN(CC(=O)Nc1cc(S(=O)(=O)N2CCCC2)ccc1Cl)Cc1cccs1,-0.08,-1,.,.,3,-5.3*,?,0.0047,0.032,0.0034,0.014*,0.011
NS(=O)(=O)c1ccc2c(c1)C1C=CCC1C(C1CC=CCC1)N2 (centres undefined),-0.58,-5,i,-5,-4,4.7*,0.0078,0.0059,0.033,0.0076,0.021,0.01
CN(C)CCN(C(=O)c1ccc(N2C(=O)CCC2=O)cc1)c1nc2cc3c(cc2s1)OCCO3,0.64,1,i,-6,.,-0.34,.,.,.,.,.,.
COC(=O)c1ccccc1NC(=O)CSc1ccc(C)cc1,.,1,i,20,0,-4.3*,0.0083,?,0.033,0.0063,0.02,0.01
O=C(CSc1nnc(-c2cccs2)n1CC1CCCO1)c1cc2ccccc2o1 (centres undefined),-0.65,6,i,-8,.,-3.3*,0.0058,0.0049,0.027,0.007,0.017,0.0098
CSc1cccc(NC(=O)C2CCCN(S(=O)(=O)c3ccc(F)cc3)C2)c1 (centres undefined),0.03,-1,i,6,-5,-0.58,.,.,.,.,.,.
S=c1nccc(-c2ccc(Cl)cc2)[nH]1,0.43,8,.,.,12,19*,0.01*,0.019*,0.041*,0.024*,0.032*,0.027*
SMILES,Ins promoter up,SKKanGAS inh,Autophagy HCS,WT yeast gro inh,Rad51 HR inh,KCC2 mod,KCC2 sec1,KCC2 bumet counter,KCC2 sec2,HEK counter1,KCC2 ouabain,HEK counter2
Cc1cc(C)nc(NS(=O)(=O)c2ccc(NC(=O)c3ccccc3[N+](=O)[O-])cc2)n1,.,2,.,.,.,.,.,.,.,.,.,.
O=C(CSc1nnc(-c2ccco2)n1Cc1ccccc1)c1ccccc1,-0.33,-3,.,-11,6,-8.2*,0.0066,0.0047,?,?,0.015*,0.01
O=C(NCc1ccc2c(c1)OCO2)c1ccc(COc2cc(Cl)ccc2Cl)o1,0.02,16,i,49,12,-5.7*,0.0077,0.0043,0.023*,0.0069,0.015*,0.0095
CCOC(=O)C1=C(COC(=O)CCOc2ccc(C)cc2)NC(=O)NC1C (centres undefined),.,-12,.,.,.,.,.,.,.,.,.,.
Cc1cccc(NC(=O)CSCC(=O)NNC(=O)c2ccoc2C)c1,.,-12,.,.,.,.,.,.,.,.,.,.
CCOc1ccccc1N1CCN(C(=O)c2c(-c3c(F)cccc3Cl)noc2C)CC1,.,0,.,.,.,.,.,.,.,.,.,.
Cc1cc(C2(c3ccc(O)c(C)c3)C(=O)Nc3ccccc32)ccc1O,-0.04,19,i,1,-1,-0.69,.,.,.,.,.,.
CCOc1ccc2nc(N3C(=O)/C(=C/c4ccc(Cl)cc4)NC3=S)sc2c1,0.76,96*,+,-16,-18,19*,0.0072,0.045*,0.049*,0.063*,0.048*,0.047*
COc1ccc(CNc2nc3ccccc3n2C)c(OC)c1,1.2,-1,i,-2,8,0.085,.,.,.,.,.,.

# High-throughput results from PubChem BioAssay.
